Source: paper PMC11336813 (Heliyon, 2024)
Read-outs that look alike come from different tables or passages of the source.

How the values were obtained:
plasma proteins = details: cited from earlier work
[1] = cited from earlier work
Free = type: in vivo, children with epilepsy
How it was run: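 Children aged 0–16 y on an unchanged oral PER dose for ≥4 weeks, dosed in the evening. Blood (2 mL, EDTA) drawn 8:00–10:00 a.m. next day, spun 1 610 ×g for 5 min, and plasma stored at −80 °C. Plasma (200 μL) ultrafiltered at 13 680 ×g for 20 min at 4 °C. Ultrafiltrate (40 μL) plus PER-D5 internal standard was methanol-precipitated, then run on C18 reversed-phase positive-mode MRM against a least-squares linear calibration.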

[2] = Total PER plasma concentration by HPLC-MS/MS; type: in vivo, children with epilepsy
[3] = cited from earlier work; remark: listed apart in the source
[4] = type: physicochemical; details: n = 5
CYP2C9 = details: human liver microsomes; cited from earlier work
CYP3A4 = details: human liver microsomes; cited from earlier work
CYP2C19 = details: human liver microsomes; cited from earlier work
[5] = 57 plasma samples, steady state
[6] = Group A: cotherapy enzyme inducers, n = 11
[7] = Group B: cotherapy not strong enzyme inducers/not inhibitors, n = 10
[8] = Group C: cotherapy enzyme inhibitors (VPA), n = 31
[9] = Group D: cotherapy enzyme inducers + VPA, n = 5
[10] = patient No. 25, PER 5 mg·d^−1 with VPA

N#Cc1ccccc1-c1cc(-c2ccccn2)cn(-c2ccccc2)c1=O [PER, Perampanel]
Bound to plasma proteins (plasma proteins; after oral administration): 95%
Free PER available to exert pharmacological effects (plasma proteins): 5%
Reference range of blood (total) PER concentration [1]: 86 to 1000 ng/mL
Free concentration, range (Free; [5]): 0.42 to 23.14 ng/mL
Free concentration, mean ± SD (Free; 57 plasma samples, steady state, oral PER 2.00–8.00 mg·d^−1): 8.09 ± 5.85 ng/mL
Free PER concentration, mean ± SD (Free; [6]): 4.80 ± 3.70 ng/mL
Free PER concentration, mean ± SD (Free; [7]): 5.28 ± 5.57 ng/mL
Free PER concentration, mean ± SD (Free; [8]): 9.84 ± 5.66 ng/mL
Free PER concentration, mean ± SD (Free; [9]): 10.09 ± 7.54 ng/mL
Free PER concentration, mean ± SD (Free; VPA cotherapy, n = 36): 9.87 ± 5.83 ng/mL
Free drug PER concentration (Free; child No. 38, PER 2 mg·d^−1): 1.95 ng/mL
Free PER concentration, mean ± SD (Free; not VPA cotherapy, n = 21): 5.03 ± 4.57 ng/mL
Free drug PER concentration (Free; [10]): 17.71 ng/mL
Total concentration, range [2, 5]: 90.17 to 1867.73 ng/mL
Total PER concentration, mean ± SD [2, 6]: 311.32 ± 190.14 ng/mL
Total PER concentration, mean ± SD [2, 7]: 490.97 ± 255.71 ng/mL
Total PER concentration, mean ± SD [2, 8]: 745.60 ± 415.53 ng/mL
Total PER concentration, mean ± SD [2, 9]: 780.14 ± 459.18 ng/mL
Total PER concentration, mean ± SD ([2]; VPA cotherapy, n = 36): 750.40 ± 415.02 ng/mL
Total drug PER concentration ([2]; child No. 38, PER 2 mg·d^−1): 289.24 ng/mL
Total PER concentration, mean ± SD ([2]; not VPA cotherapy, n = 21): 396.87 ± 236.55 ng/mL
Total drug PER concentration [2, 10]: 1158.38 ng/mL
Plasma half-life [3]: approximately 105 h
Decrease of mean PER AUC values ([3]; with OXC): 50%
Decrease in blood concentration ([3]; with drugs that induce liver CYP3A4/5): 2–3 fold
Decrease in PER plasma concentrations ([3]; with enzyme-induced AEDs (OXC, CBZ, PHB)): 2–3 fold
Autosampler 5°C-8 h (x̄ ± s) ([4]; nominal 1 ng·mL^−1): 1.03 ± 0.05 ng/mL
frozen at −20 °C for 15 days (x̄ ± s) ([4]; nominal 1 ng·mL^−1): 0.96 ± 0.09 ng/mL
frozen at −20 °C for 30 days (x̄ ± s) ([4]; nominal 1 ng·mL^−1): 0.96 ± 0.08 ng/mL
frozen at −80 °C for 45 days (x̄ ± s) ([4]; nominal 1 ng·mL^−1): 0.97 ± 0.02 ng/mL
frozen at −80 °C for 60 days (x̄ ± s) ([4]; nominal 1 ng·mL^−1): 0.95 ± 0.07 ng/mL
Short-term 4 h (x̄ ± s) ([4]; nominal 1 ng·mL^−1, room temperature (about 25 °C) 4 h): 1.01 ± 0.09 ng/mL
Freeze-thaw Stability (x̄ ± s) ([4]; nominal 1 ng·mL^−1, three freeze–thaw cycles (−20 °C/room temperature)): 1.02 ± 0.05 ng/mL
Autosampler 5°C-8 h (x̄ ± s) ([4]; nominal 10 ng·mL^−1): 9.99 ± 0.37 ng/mL
frozen at −20 °C for 15 days (x̄ ± s) ([4]; nominal 10 ng·mL^−1): 9.99 ± 0.22 ng/mL
frozen at −20 °C for 30 days (x̄ ± s) ([4]; nominal 10 ng·mL^−1): 9.79 ± 0.21 ng/mL
frozen at −80 °C for 45 days (x̄ ± s) ([4]; nominal 10 ng·mL^−1): 10.03 ± 0.38 ng/mL
frozen at −80 °C for 60 days (x̄ ± s) ([4]; nominal 10 ng·mL^−1): 10.85 ± 0.38 ng/mL
Short-term 4 h (x̄ ± s) ([4]; nominal 10 ng·mL^−1, room temperature 4 h): 9.94 ± 0.42 ng/mL
Freeze-thaw Stability (x̄ ± s) ([4]; nominal 10 ng·mL^−1, three freeze–thaw cycles): 9.99 ± 0.08 ng/mL
Autosampler 5°C-8 h (x̄ ± s) ([4]; nominal 40 ng·mL^−1): 37.53 ± 1.46 ng/mL
frozen at −20 °C for 15 days (x̄ ± s) ([4]; nominal 40 ng·mL^−1): 39.06 ± 1.06 ng/mL
frozen at −20 °C for 30 days (x̄ ± s) ([4]; nominal 40 ng·mL^−1): 38.87 ± 1.52 ng/mL
frozen at −80 °C for 45 days (x̄ ± s) ([4]; nominal 40 ng·mL^−1): 43.90 ± 1.23 ng/mL
frozen at −80 °C for 60 days (x̄ ± s) ([4]; nominal 40 ng·mL^−1): 43.64 ± 1.27 ng/mL
Short-term 4 h (x̄ ± s) ([4]; nominal 40 ng·mL^−1, room temperature 4 h): 38.09 ± 1.40 ng/mL
Freeze-thaw Stability (x̄ ± s) ([4]; nominal 40 ng·mL^−1, three freeze–thaw cycles): 37.39 ± 0.53 ng/mL
Autosampler 5°C-8 h (x̄ ± s) ([4]; nominal 120 ng·mL^−1): 113.16 ± 0.76 ng/mL
frozen at −20 °C for 15 days (x̄ ± s) ([4]; nominal 120 ng·mL^−1): 121.27 ± 3.40 ng/mL
frozen at −20 °C for 30 days (x̄ ± s) ([4]; nominal 120 ng·mL^−1): 119.85 ± 2.22 ng/mL
frozen at −80 °C for 45 days (x̄ ± s) ([4]; nominal 120 ng·mL^−1): 130.97 ± 2.18 ng/mL
frozen at −80 °C for 60 days (x̄ ± s) ([4]; nominal 120 ng·mL^−1): 132.67 ± 1.39 ng/mL
Short-term 4 h (x̄ ± s) ([4]; nominal 120 ng·mL^−1, room temperature 4 h): 111.97 ± 2.47 ng/mL
Freeze-thaw Stability (x̄ ± s) ([4]; nominal 120 ng·mL^−1, three freeze–thaw cycles): 115.95 ± 6.88 ng/mL

CCCC(CCC)C(=O)O [VPA, valproic acid]
Inhibition of CYP2C9 activity (CYP2C9): potent inhibition
Inhibitory effect on CYP3A4 (CYP3A4): minor inhibitory effects
Inhibitory effect on CYP2C19 (CYP2C19): minor inhibitory effects
